This note sets out measurements from ChEMBL document CHEMBL1142665, “Synthesis and cytotoxic evaluation of novel spirohydantoin derivatives of the dihydrothieno[2,3-b]naphtho-4,9-dione system” (J Med Chem, 2005).

Experiment [1] concerns MCF7. The experiment in a line: Inhibitory concentration against MCF-7 human breast carcinoma cell line. The experiment is classed as functional, cell-based. The essentials:
(§1)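 Monolayer cultures in RPMI-1640 with 10% FBS; sensitive lines from ATCC, drug-resistant sublines from Istituto Tumori of Milan. Cells seeded at about 10% confluency and allowed 24 h to attach and recover. Exposed to varying drug concentrations for 24 h at 37 °C under 5% CO2, washed, then grown 48 h drug-free. Vehicle-matched controls. SRB read-out as %T/C. IC50 taken from dose/effect curve. Triplicate wells, mean of ≥3 independent experiments.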

Experiment [2] concerns SW-620. The experiment in a line: Inhibitory concentration against SW 620 human colon carcinoma cell line. It is filed as functional, cell-based. An outline of the steps:
as §1

Experiment [3] concerns NCI-H460. As to the kind of experiment: Inhibitory concentration against NCI-H460 lung carcinoma cell line. The experiment is classed as functional, cell-based. To be noted: Homo sapiens. An outline of the steps:
as §1

Experiment [4] concerns A2780. As to the kind of experiment: Inhibitory concentration against A2780 ovarian carcinoma cell line. To be noted: Homo sapiens. The experiment is classed as functional, cell-based. An outline of the steps:
as §1

Experiment [5] deals with A2780. As to the kind of experiment: Inhibitory concentration against A2780 ovarian carcinoma resistant to doxorubicin. The experiment is classed as functional, cell-based. To be noted: Homo sapiens. An outline of the steps:
as §1

The subject of experiment [6] is A2780cisR. The experiment in a line: Inhibitory concentration against A2780 ovarian carcinoma resistant to cisplatin. It is filed as functional, cell-based. To be noted: Homo sapiens. The essentials:
as §1

The subject of experiment [7] is A549. As to the kind of experiment: Inhibitory concentration against A549 lung carcinoma cell line. It is filed as functional, cell-based. Conditions: Homo sapiens. An outline of the steps: as §1
For experiment [8], the system named is HEp-2. The experiment in a line: Inhibitory concentration against Hep-2 epidermal carcinoma cell line. It is filed as functional, cell-based. To be noted: Homo sapiens. An outline of the steps: as §1
Experiment [9] concerns LoVo. As to the kind of experiment: Inhibitory concentration against LoVo colon carcinoma cell line. The experiment is classed as functional, cell-based. To be noted: Homo sapiens. An outline of the steps:
as §1

Experiment [10] deals with KB. The experiment in a line: Inhibitory concentration against KB epidermal carcinoma cell line. It is filed as functional, cell-based. Conditions: Homo sapiens. An outline of the steps:
as §1

For experiment [11], the system named is MCF7. As to the kind of experiment: Inhibitory concentration against MCF-7 human breast carcinoma resistant to doxorubicin. The experiment is classed as functional, cell-based. An outline of the steps:
as §1

Experiment [12] in a line: Inhibitory concentration against MeVo melanoma cell line. It is filed as functional, Homo sapiens. The essentials:
as §1

One may read the IC50 as the concentration that gives 50% inhibition. Lower therefore signals higher potency. With `CCC(C)N1C(=O)NC2(CSC3=C2C(=O)c2ccccc2C3=O)C1=O` (configuration not stated), the IC50 was 178 nM in experiment [1] (Homo sapiens, MCF7) and 562 nM in [2] (Homo sapiens, SW-620).
`CCCN1C(=O)NC2(CSC3=C2C(=O)c2ccccc2C3=O)C1=O` (configuration not stated): the 50% inhibitory concentration (IC50) in experiment [1] (Homo sapiens, MCF7) worked out at 104 nM; in experiment [2] (Homo sapiens, SW-620), 379 nM.
In the same order, the values of `CCN(CC)CCCN1C(=O)NC2(CSC3=C2C(=O)c2ccccc2C3=O)C1=O` (configuration not stated) are 26 nM and 54 nM.
In the same order, the values of `NCCN1C(=O)NC2(CSC3=C2C(=O)c2ccccc2C3=O)C1=O` (stereo in doubt; 11) are 22 nM and 35 nM.
Consider `CN(C)CCCN1C(=O)NC2(CSC3=C2C(=O)c2ccccc2C3=O)C1=O` (stereo in doubt; 15), for which the half-maximal inhibitory concentration (IC50) in [3] turned out to be 260 nM; in experiment [4], 68 nM; in experiment [5], 130 nM; in experiment [6], 110 nM; in experiment [7], 110 nM; in experiment [8] it was 170 nM. Further, the 50% inhibitory concentration (IC50) was found to be 230 nM in [9]; 19 nM in [1] (Homo sapiens, MCF7); 100 nM in [10]; 58 nM in experiment [2] (Homo sapiens, SW-620); 173 nM in [11]; 250 nM in experiment [12].
In the case of `NCCN1C(=O)NC2(CSC3=C2C(=O)c2ccccc2C3=O)C1=O` (stereo in doubt; (-)-11), the figures for the IC50 in [1] (mcf7) and in [2] (sw-620) were 31 nM and 47 nM, respectively.
In the same order, the values of `CN(C)CCCN1C(=O)NC2(CSC3=C2C(=O)c2ccccc2C3=O)C1=O` (stereo in doubt; (-)-15) are 27 nM and 65 nM.
`CCCCN1C(=O)NC2(CSC3=C2C(=O)c2ccccc2C3=O)C1=O` (configuration not stated): the IC50 was 178 nM in experiment [1] (Homo sapiens, MCF7) and 740 nM in experiment [2] (Homo sapiens, SW-620).
In the same order, the values of `CN(C)CCN1C(=O)NC2(CSC3=C2C(=O)c2ccccc2C3=O)C1=O` (configuration not stated) are 32 nM and 57 nM.
In the same order, the values of `CCN1C(=O)NC2(CSC3=C2C(=O)c2ccccc2C3=O)C1=O` (configuration not stated) are 116 nM and 203 nM.
For the compound `COc1cccc2c1C(=O)c1c(O)c3c(c(O)c1C2=O)C[C@@](O)(C(=O)CO)C[C@@H]3O[C@H]1C[C@H](N)[C@H](O)[C@H](C)O1` [DOXORUBICIN], the half-inhibitory concentration (IC50) worked out at 10 nM in experiment [3]; 7 nM in experiment [4]; 290 nM in [5]; 6 nM in [6]; 64 nM in experiment [7]; 59 nM in [8]. Further, the IC50 in experiment [9] is 33 nM; in [10] it was 21 nM; in experiment [2] (Homo sapiens, SW-620) it was 178 nM; in experiment [12], 820 nM.
Take `CC(C)(C)N1C(=O)NC2(CSC3=C2C(=O)c2ccccc2C3=O)C1=O` (configuration not stated): the IC50 in [1] (Homo sapiens, MCF7) came out at 331 nM; in experiment [2] (Homo sapiens, SW-620), 900 nM.
Take `O=C1C2=C(C(=O)c3ccccc31)C1(CS2)NC(=O)N(CCO)C1=O` (configuration not stated): the IC50 in experiment [1] (Homo sapiens, MCF7) was found to be 69 nM; in experiment [2] (Homo sapiens, SW-620), 198 nM.
In the same order, the values of `NCCCCN1C(=O)NC2(CSC3=C2C(=O)c2ccccc2C3=O)C1=O` (configuration not stated) are 35 nM and 68 nM.
As to `NCCCN1C(=O)NC2(CSC3=C2C(=O)c2ccccc2C3=O)C1=O` (configuration not stated), the IC50 in [1] (Homo sapiens, MCF7) turned out to be 25 nM; in experiment [2] (Homo sapiens, SW-620), 52 nM.
As for `CN(C)CCCN1C(=O)NC2(CSC3=C2C(=O)c2ccccc2C3=O)C1=O` (single isomer, unassigned; (+)), half-maximal inhibition in experiment [2] (sw-620) (IC50) required 60 nM.
As to `CCN(CC)CCN1C(=O)NC2(CSC3=C2C(=O)c2ccccc2C3=O)C1=O` (configuration not stated), the IC50 in experiment [1] (Homo sapiens, MCF7) was 21 nM; in [2] (Homo sapiens, SW-620), 50 nM.
For `NCCN1C(=O)NC2(CSC3=C2C(=O)c2ccccc2C3=O)C1=O` (single isomer, unassigned; (+)), the IC50 in [1] (mcf7) was 20 nM; in experiment [2] (sw-620) it was 34 nM.
With `O=C1C2=C(C(=O)c3ccccc31)C1(CS2)NC(=O)N(CCCO)C1=O` (configuration not stated), the IC50 was found to be 40 nM in experiment [1] (Homo sapiens, MCF7) and 119 nM in experiment [2] (Homo sapiens, SW-620).
Take `CN1C(=O)NC2(CSC3=C2C(=O)c2ccccc2C3=O)C1=O` (configuration not stated): the IC50 in [1] (Homo sapiens, MCF7) is 23 nM; in experiment [2] (Homo sapiens, SW-620), 108 nM.
